Source: PubChem BioAssay (The Scripps Research Institute Molecular Screening Center)
PAD4 FP inh = inhibitors of human PAD4. Q9UM07. recombinant PAD4, RCA probe fluorescence polarization. inhibition, % at 6.36 µM. 0.41% of 330,000 active. AID 485272;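 active means percent inhibition above a cutoff equal to the mean of all tested compounds plus 3 SD, cut at about 15% in these data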
PRMT1 inh = inhibitors of human PRMT1; AID 652257; inhibition, % at 2.79 µM; Q99873; 1.3% of 370,000 active; recombinant PRMT1, activity-based probe fluorescence polarization;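 active means inhibition above about 21% made by adding two undisclosed values, limit read from the data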
Fam108B inh = Fam108B inhibition, counter-screen for RBBP9 inhibitors. recombinant Fam108B, FP-Rh probe fluorescence polarization. 0.33% of 300,000 active. AID 1947. inhibition, % at 9.51 µM;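 active means inhibition above the screen mean inhibition plus 3 SD, computed separately per campaign, cut at about 18% in these data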;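 further: inhibitors lower polarization as less probe binds the enzyme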
GSTO1 counter = blocks human GSTO1 in RBBP9 counter-screen | P78417 | recombinant GSTO1, activity-based probe fluorescence polarization | inhibition, % at 5.96 µM | 1.1% of 300,000 active;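 active means inhibition above the campaign mean inhibition plus 3 SD, cut at about 35% in these data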
PME-1 primary = PME-1 (human) inhibition; inhibition, % at 5.9 µM; 0.53% of 320,000 active; recombinant PME-1, FP-Rh probe fluorescence polarization; AID 2130; Q9Y570;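 active means inhibition above the campaign mean of all compounds plus 3 SD, cut at about 26% in these data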;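 further: competitive labeling of PME-1 active site by serine hydrolase directed probe; inhibitors block probe labeling so polarization falls and inhibition rises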
Target sequence (Q9Y570 whole entry, looked up): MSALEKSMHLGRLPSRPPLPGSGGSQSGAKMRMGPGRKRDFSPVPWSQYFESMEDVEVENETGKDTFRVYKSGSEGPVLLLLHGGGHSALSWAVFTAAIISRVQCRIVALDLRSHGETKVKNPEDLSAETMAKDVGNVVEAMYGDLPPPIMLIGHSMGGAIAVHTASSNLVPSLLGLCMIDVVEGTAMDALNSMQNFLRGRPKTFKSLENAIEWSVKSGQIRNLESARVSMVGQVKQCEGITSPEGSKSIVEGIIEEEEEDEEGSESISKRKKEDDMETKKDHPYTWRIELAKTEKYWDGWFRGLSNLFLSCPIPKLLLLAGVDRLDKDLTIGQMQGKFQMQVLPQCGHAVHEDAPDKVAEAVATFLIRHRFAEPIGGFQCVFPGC
RBBP9 inh = inhibitors of human serine hydrolase RBBP9; O75884; recombinant RBBP9, FP-Rh probe fluorescence polarization; inhibition, % at 7.94 µM; 0.2% of 220,000 active; AID 1515;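 active means inhibition above the campaign mean of all tested compounds plus 3 SD, cut at about 14% in these data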
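Test system: recombinant human RBBP9; Timing: 30 min then 45 min, 25 °C; Detection: fluorescence polarization; Control set: RBBP9 with DMSO as uninhibited control, no-protein wells as full inhibition; Compound dosing: one concentration, 7.94 µM nominal, 0.794% DMSO; Probe or stimulus: FP-Rh activity-based probe, 375 nM before mixing.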
PAD4 FP conf = PAD4 (human) inhibition, confirmed; inhibition, % at 6.36 µM; AID 488796; 28% of 1,200 active; shares compounds with PAD4 FP inh; recombinant PAD4, RCA probe fluorescence polarization;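 active means mean inhibition across replicates above the hit cutoff set by the earlier primary screen, cut at about 15% in these data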;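 further: inhibitors block active-site labeling by the probe so polarization falls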
Each line names hits and unclear results; the compound was inactive in the other large screens (follow-up assays come after a bar, where shown). Compounds with a hit are over-represented: about 2.3% of the library has one in this group of screens.

CC(OC(=O)/C(C#N)=C/c1ccc(N(C)C)cc1)C(=O)NCc1ccco1 (stereo not drawn)	none (no result: RBBP9 inh)
O=c1c2sc3ccccc3c2[nH]c(=S)n1CCN1CCOCC1	none
COc1cc2ccccc2cc1C(=O)NC1CCC(C)CC1 (stereo not drawn)	PAD4 FP inh 16 (no result: Fam108B inh, GSTO1 counter, PME-1 primary, RBBP9 inh) | PAD4 FP conf inactive
COC(=O)c1sccc1NC(=O)CSc1ccccc1NS(=O)(=O)c1ccc(Br)cc1	none
Cn1c(-c2ccc([N+](=O)[O-])cc2)nc2ccccc21	none
O=C(O)c1cccc(O)c1O	none (no result: RBBP9 inh)
OC(COc1cccc2ccccc12)CN1CCN(c2cccc(Cl)c2)CC1 (stereo not drawn)	none
Cn1nnnc1Sc1ncnc2scc(-c3cc4ccccc4o3)c12	PAD4 FP inh 16 (no result: Fam108B inh, GSTO1 counter, RBBP9 inh) | PAD4 FP conf inactive
Cc1ccc2c(c1)sc(C)[n+]2CCCS(=O)(=O)[O-]	PAD4 FP inh 18.1, PRMT1 inh 62.1 | PAD4 FP conf inactive
CC(C)c1ccc(/C=N/n2nnnc2Nc2ccccc2)cc1	PAD4 FP inh 15 | PAD4 FP conf inactive
COc1cc2nc(Nc3ccc(C)c(C)c3)nc(N)c2cc1OC	none (no result: RBBP9 inh)
Cc1nn(-c2ccccc2)c2c1C(c1ccncc1)C(C#N)=C(N)O2 (stereo not drawn)	PAD4 FP inh 25 | PAD4 FP conf inactive
CC(C(Sc1ccccc1N)c1ccccc1)[N+](=O)[O-] (stereo not drawn)	PAD4 FP inh 18, PRMT1 inh 53 | PAD4 FP conf 15
Cc1csc(NC(=O)CSc2ncnc3c2cnn3-c2ccccc2Cl)n1	PAD4 FP inh 15 (no result: PRMT1 inh) | PAD4 FP conf inactive
CN(C)CCNC(=O)C1CCCNC1=O (stereo not drawn)	none
CC(=O)N(Cc1cc(=O)[nH]c2ccccc12)c1cccc(C)c1	PAD4 FP inh 53 | PAD4 FP conf 44
COc1cccc(C(=O)OCC(=O)c2c(N)n(C)c(=O)n(C)c2=O)c1	PAD4 FP inh 22 (no result: Fam108B inh, GSTO1 counter, RBBP9 inh) | PAD4 FP conf inactive
Cc1ccc(NC(=O)CCc2c(C)nn(-c3ccc(N4CCCCC4)nn3)c2C)cc1	none (no result: RBBP9 inh)
CC(C)CCc1c(O)nc(SCC(=O)N2CCCCCC2)[nH]c1=O	PAD4 FP inh 16 (no result: RBBP9 inh) | PAD4 FP conf inactive
CC(=O)C1=C(c2cccc([N+](=O)[O-])c2)N(C(C)=O)n2c(C)nnc2S1	PAD4 FP inh 19, PRMT1 inh 75 | PAD4 FP conf 23
COc1cccc(/C=N/Nc2snc(SC)c2C#N)c1	none
COc1cc(-c2nnc(COC(=O)c3cc(C)nc4ccc(C)cc34)o2)cc(OC)c1OC	none
COC(=O)c1cc(O)cc(OC)c1C(=O)c1c(O)cc(C)cc1O	none (no result: RBBP9 inh)
CCOc1cc(-c2cc(-c3ccc(C)o3)nc(N)c2C#N)ccc1O	none
COc1ccc(C(C[N+](=O)[O-])c2c(C)[nH]n(-c3ccccc3)c2=O)cc1 (stereo not drawn)	PAD4 FP inh 17, GSTO1 counter 82 (no result: RBBP9 inh) | PAD4 FP conf inactive
O=C1/C(=C\c2ccco2)SC(=S)N1c1ccccc1	none
Cc1nn(-c2ccccc2)c(Cl)c1C1C(C#N)=C(N)Oc2c1c(C)nn2-c1ccccc1 (stereo not drawn)	none
C#CCOCCOCCOCCNc1nc(N2CCN(C(=O)[C@H](CCCCN)n3cc([C@@H](N)C(C)CC)nn3)CC2)nc(N2CCN(C(=O)[C@H](Cc3cc4ccccc4[nH]3)n3cc([C@@H](N)CC(C)C)nn3)CC2)n1 (stereo partly drawn)	PAD4 FP inh 16 (no result: PRMT1 inh) | PAD4 FP conf inactive
O=C(O)c1cccc(-n2sc3ccccc3c2=O)c1	PAD4 FP inh 56.1, PRMT1 inh 93.0 (no result: Fam108B inh, GSTO1 counter, RBBP9 inh) | PAD4 FP conf 46.3
N=C(N)SCP(=O)(c1ccccc1)c1ccccc1	PAD4 FP inh 17, PRMT1 inh 68 | PAD4 FP conf 15
CCC(=O)NC(=S)Nc1ccc(NC(=O)c2ccc([N+](=O)[O-])cc2)cc1	none
CCOC(=O)NC(=O)/C(C#N)=C\Nc1sccc1C(=O)OC	PAD4 FP inh 35.1, PRMT1 inh 56.0 | PAD4 FP conf inactive
O=C(O)c1ccc(S(=O)(=O)c2ccc3c(c2)C(=O)N(c2ccc(O)cc2)C3=O)cc1	PAD4 FP inh 62.2 | PAD4 FP conf inactive
CCOC(=O)C1CCN(C(=O)Nc2ccc3c(c2)nc(C)n3C)CC1	none
COC(=O)CCC(=O)OC1(C)C(=O)C=C2C=C(C3CC3)N(c3ccccc3)C=C2C1=O (stereo not drawn)	none (no result: RBBP9 inh)
